Laboratory results: ChEMBL document CHEMBL1833822, “Efficient synthesis of apricoxib, CS-706, a selective cyclooxygenase-2 inhibitor, and evaluation of inhibition of prostaglandin E2 production in inflammatory breast cancer cells” (2011)

What was measured:
Assay type in all cases: functional
SUM149PT [1] = experiment: Inhibition of sodium arachidonate-induced PGE2 production in human SUM149 cells at 100 nM preincubated for 2 hrs before sodium arachidonate challenge measured after 2 hrs by competitive EIA
Summary of the method: (§1)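 Cells seeded in triplicate, grown at 37°C, 5% CO2 to 80% confluence, washed with PBS, then given fresh medium with inhibitor (0.1, 1, 10 μM) or DMSO vehicle. After 2 h preincubation at 37°C, sodium arachidonate was added to 10 μM final for 2 h more. Supernatant PGE2 was measured by competitive EIA and normalized to trypsinized cell count (pg/mL/1000 cells). Three runs, mean ± SD.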

SUM149PT [2] = experiment: Inhibition of sodium arachidonate-induced PGE2 production in human SUM149 cells assessed as PGE2 level per 1000 cells at 1 uM preincubated for 2 hrs before sodium arachidonate challenge measured after 2 hrs by competitive EIA (reference value: 3.15 +/- 0.19 pg/mL); summary of the method: as §1
SUM149PT [3] = experiment: Inhibition of sodium arachidonate-induced PGE2 production in human SUM149 cells at 10 uM preincubated for 2 hrs before sodium arachidonate challenge measured after 2 hrs by competitive EIA; summary of the method: as §1
[4] = Inhibition of sodium arachidonate-induced PGE2 production in human SUM190 cells assessed as PGE2 level per 1000 cells at 10 uM preincubated for 2 hrs before sodium arachidonate challenge measured after 2 hrs by competitive EIA (reference value: 6.43 +/- 1.87 pg/mL); summary of the method: as §1
SUM149PT [5] = experiment: Inhibition of sodium arachidonate-induced PGE2 production in human SUM149 cells assessed as PGE2 level per 1000 cells at 0.1 uM preincubated for 2 hrs before sodium arachidonate challenge measured after 2 hrs by competitive EIA (reference value: 3.15 +/- 0.19 pg/mL); summary of the method: as §1
[6] = Inhibition of sodium arachidonate-induced PGE2 production in human SUM190 cells assessed as PGE2 level per 1000 cells at 0.1 uM preincubated for 2 hrs before sodium arachidonate challenge measured after 2 hrs by competitive EIA (reference value: 6.43 +/- 1.87 pg/mL); summary of the method: as §1
[7] = Inhibition of sodium arachidonate-induced PGE2 production in human SUM190 cells assessed as PGE2 level per 1000 cells at 1 uM preincubated for 2 hrs before sodium arachidonate challenge measured after 2 hrs by competitive EIA (reference value: 6.43 +/- 1.87 pg/mL); summary of the method: as §1
SUM149PT [8] = experiment: Inhibition of sodium arachidonate-induced PGE2 production in human SUM149 cells assessed as PGE2 level per 1000 cells at 10 uM preincubated for 2 hrs before sodium arachidonate challenge measured after 2 hrs by competitive EIA (reference value: 3.15 +/- 0.19 pg/mL); summary of the method: as §1
SUM149PT [9] = experiment: Inhibition of sodium arachidonate-induced PGE2 production in human SUM149 cells at 1 uM preincubated for 2 hrs before sodium arachidonate challenge measured after 2 hrs by competitive EIA; summary of the method: as §1

| SMILES | inhibition at 0.1 µM (SUM149PT [1]) | Activity (SUM149PT [2]) | inhibition at 10 µM (SUM149PT [3]) | Activity [4] | Activity (SUM149PT [5]) | Activity [6] | Activity [7] | Activity (SUM149PT [8]) | inhibition at 1 µM (SUM149PT [9]) |
| --- | --- | --- | --- | --- | --- | --- | --- | --- | --- |
| CCOc1ccc(-c2cc(C)cn2-c2ccc(S(N)(=O)=O)cc2)cc1 [APRICOXIB] | 70% | 0.28 pg/mL | 97% | 0.22 pg/mL | 0.97 pg/mL | 2.1 pg/mL | 0.5 pg/mL | 0.11 pg/mL | 91% |
| Cc1ccc(-c2cc(C(F)(F)F)nn2-c2ccc(S(N)(=O)=O)cc2)cc1 [CELECOXIB] | – | 0.43 pg/mL | – | 0.18 pg/mL | 1.19 pg/mL | 2.87 pg/mL | 0.81 pg/mL | 0.13 pg/mL | – |
